Data reported in PMC11378026 (RSC Advances, 2024).
Converted amounts (≈) assume the structure as drawn. Like-named read-outs stand apart in the source and are kept apart here.

How the values were obtained:
[1] = tested on: breast cancer (MCF-7) cell line; test: MTT cytotoxicity assay on MCF-7 cells; type: cell-based, human
[2] = tested on: breast epithelial (MCF10A) cell line; test: MTT cytotoxicity assay on MCF10A cells; type: cell-based; settings: Homo sapiens, MCF-10A, read-out: IC50 (μg mL^−1) ± SD against MCF-10A
Outline: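 Mycoplasma-free MCF-10A cells, run in triplicate, were exposed to increasing doses of test compound, with 5-fluorouracil as positive control. MTT was added for 4 h, formazan was dissolved in DMSO, and absorbance was read at 570 and 630 nm. Viability = (A − A0)/(ANC − A0), using mean absorbances of treated, blank and cells-only wells. IC50 was derived from viability.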

breast cancer cells = settings: cited from earlier work

SMILES: O=c1[nH]cc(F)c(=O)[nH]1 [5-FU, 5-fluorouracil, reference compound]
- IC50 ([1]; Homo sapiens, MCF7, read-out: IC50 (μg mL^−1) ± SD against MCF-7): 28.3 ± 1.89 µg/mL (≈ 218 µM)
- Selectivity index (SI) ([1]; cancer MCF-7 cells over healthy MCF10A cells): 1.45
- IC50 [2]: 41 ± 1.89 µg/mL (≈ 315 µM)

SMILES: N.N.O=C([O-])C1(C(=O)[O-])CCC1.[Pt+2] [Carboplatin]
- IC50 (breast cancer cells; ref S2): 73.5 µM

SMILES: N.N.[Cl][Pt][Cl] [Cisplatin]
- IC50 (breast cancer cells; ref S1): 12.2 µM

SMILES: O=C1[O][Pt]2([NH][C@@H]3CCCC[C@H]3[NH]2)[O]C1=O [Oxaliplatin]
- IC50 (breast cancer cells; ref S2): 21.9 µM
